Measured values reported in ChEMBL document CHEMBL1137713, “Synthesis and antimalarial activity of pyrazolo and pyrimido benzothiazine dioxide derivatives” (2009).
Calls of active or inactive are those of the source. The calls are words filed in the database; no cut-off is given here.

What was measured:
[1] = target: T1, Histidine-rich protein PFHRP-II (Plasmodium falciparum) (UniProt P05227); assay: Inhibition of beta-hematin formation assessed as inhibition of flavoprotein polymerization at 5 to 100 mM after 48 hrs; format: functional
T1 sequence (whole entry): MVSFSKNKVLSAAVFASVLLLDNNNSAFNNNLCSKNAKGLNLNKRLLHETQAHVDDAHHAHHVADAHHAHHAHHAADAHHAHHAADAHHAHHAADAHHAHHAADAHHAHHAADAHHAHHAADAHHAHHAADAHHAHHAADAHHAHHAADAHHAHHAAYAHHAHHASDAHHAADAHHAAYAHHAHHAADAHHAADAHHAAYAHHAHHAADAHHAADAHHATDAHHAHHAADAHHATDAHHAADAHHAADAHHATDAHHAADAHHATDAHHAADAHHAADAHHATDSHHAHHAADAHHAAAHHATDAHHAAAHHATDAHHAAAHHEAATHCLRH
Summary of the method: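 Hemin chloride in DMSO is mixed with compound in DMSO (100–5 range), tested in triplicate, with water or DMSO controls. Reaction is started with 0.2 M acetate buffer pH 4.4 and run at 37 °C for 48 h. Pellet is washed twice with DMSO, dissolved in 0.2 N NaOH, diluted 1:2 in 0.1 N NaOH, and read at 405 nm. Result is % inhibition of FP polymerization.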

Plasmodium berghei [2] = assay: Antimalarial activity against chloroquine-sensitive Plasmodium berghei ANKA infected BALB/c mice (Mus musculus) erythrocytes at 10 uM after 18 hrs as reduced hemoglobin hydrolysis; format: functional
Summary of the method: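 Trophozoite-rich extract from P. berghei-infected mouse blood (30–50% parasitemia, Percoll-enriched mature forms, saponin-lysed, freeze-thawed) digests native mouse hemoglobin with 10 mM GSH in 0.2 M acetate buffer pH 5.4. Compound is added in DMSO. Incubation is 37 °C for 18 h. Globin 14 kDa band is assessed by SDS-PAGE densitometry against a DMSO control and expressed as % inhibition of hydrolysis.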

Plasmodium berghei [3] = assay: Antimalarial activity as MST against chloroquine-sensitive Plasmodium berghei ANKA infected BALB/c mice (Mus musculus) erythrocytes at 20 mg/kg intraperitoneal dose for 4 days (RVb=11.66+/-1.66 days); format: functional
Plasmodium berghei [4] = assay: Antimalarial activity against chloroquine-sensitive Plasmodium berghei ANKA infected BALB/c mice (Mus musculus) erythrocytes at 20 mg/kg intraperitoneal dose for 4 days as parasitaemia
Plasmodium berghei [5] = assay: Antimalarial activity as parasitaemia against chloroquine-sensitive Plasmodium berghei ANKA infected BALB/c mice (Mus musculus) erythrocytes at 25 mg/kg intraperitoneal dose for 4 days; format: functional
Summary of the method: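 Male Balb-C mice infected with 10^6 P. berghei ANKA-infected erythrocytes; n=6. Compound is given as a DMSO stock diluted in 2% saline–Tween 20, ip once daily for 4 days starting 2 h post-infection. Chloroquine is given at 25 mg/kg. Day-4 parasitemia is read from Giemsa smears and survival days are recorded versus untreated controls. Mean ± SEM.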

Plasmodium berghei [6] = assay: Antimalarial activity as MST against chloroquine-sensitive Plasmodium berghei ANKA infected BALB/c mice (Mus musculus) erythrocytes at 25 mg/kg intraperitoneal dose for 4 days (RVb=11.66+/-1.66 days); format: functional
Plasmodium berghei [7] = assay: Antimalarial activity against chloroquine-sensitive Plasmodium berghei ANKA infected BALB/c mice (Mus musculus) erythrocytes at 20 mg/kg intraperitoneal dose for 4 days

SMILES | inhibition [1] [%] | inhibition at 10 µM (Plasmodium berghei [2]) [%] | also measured
Nc1n[nH]c2c1S(=O)(=O)c1ccc(Cl)cc1N2c1ccccc1 | < 5 | 76.4 | 
Nc1nc(N)c2c(n1)N(c1ccccc1)c1ccc(Cl)cc1S2(=O)=O | < 5 | 0 | 
Cc1ccccc1N1c2ccc(Cl)cc2S(=O)(=O)c2c(N)nc(N)nc21 | < 5 | 0 | 
Cc1ccc(N2c3cc(Cl)ccc3S(=O)(=O)c3c(N)nc(N)nc32)cc1 | < 5 | 50.1 | 
Nc1n[nH]c2c1S(=O)(=O)c1ccc(Cl)cc1N2c1cccc(Cl)c1 | 85.4 | 58.9 | Activity (Plasmodium berghei [3]): 12.5 days; Activity (Plasmodium berghei [4]): 10.33%
COc1cccc(N2c3ccc(Cl)cc3S(=O)(=O)c3c(N)nc(N)nc32)c1 | < 5 | 0 | 
Cc1ccc(C)c(N2c3cc(Cl)ccc3S(=O)(=O)c3c(N)nc(N)nc32)c1 | < 5 | 64.6 | 
Cc1ccc(C)c(N2c3ccc(Cl)cc3S(=O)(=O)c3c(N)n[nH]c32)c1 | < 5 | 0 | 
Cc1ccccc1N1c2cc(Cl)ccc2S(=O)(=O)c2c(N)nc(N)nc21 | < 5 | 72.6 | 
Cc1ccc(N2c3ccc(Cl)cc3S(=O)(=O)c3c(N)nc(N)nc32)cc1 | < 5 | 0 | 
CCN(CC)CCCC(C)Nc1ccnc2cc(Cl)ccc12 (configuration not stated) [CHLOROQUINE] |  | 24.1 | Activity (Plasmodium berghei [5]): 1.3%; Activity (Plasmodium berghei [6]): 30 days
COc1ccc(N2c3cc(Cl)ccc3S(=O)(=O)c3c(N)nc(N)nc32)cc1 | < 5 | 40.9 | 
Nc1nc(N)c2c(n1)N(c1ccc(Cl)cc1)c1cc(Cl)ccc1S2(=O)=O | < 5 | 67.2 | 
Cc1ccc(C)c(N2c3ccc(Cl)cc3S(=O)(=O)c3c(N)nc(N)nc32)c1 | < 5 | 0 | 
Nc1nc(N)c2c(n1)N(c1ccccc1)c1cc(Cl)ccc1S2(=O)=O | < 5 | 83.7 | Activity (Plasmodium berghei [3]): 10.8 days; Activity (Plasmodium berghei [4]): 12.7%
Nc1nc(N)c2c(n1)N(c1ccc(Cl)cc1)c1ccc(Cl)cc1S2(=O)=O | < 5 | 0 | 
Nc1nc(N)c2c(n1)N(c1ccc(Br)cc1)c1ccc(Cl)cc1S2(=O)=O | < 5 | 0 | 
CC(=O)N[C@@H](CC(C)C)C(=O)N[C@@H](CC(C)C)C(=O)N[C@H](C=O)CCCNC(=N)N [LEUPEPTIN] |  | 89.1 | 
Cc1ccccc1N1c2cc(Cl)ccc2S(=O)(=O)c2c(N)n[nH]c21 | < 5 | 92.3 | Activity (Plasmodium berghei [3]): 13 days; Activity (Plasmodium berghei [7]): inactive; Activity (Plasmodium berghei [4]): 9.75%
CC(C)CC(=O)N[C@H](C(=O)N[C@H](C(=O)N[C@@H](CC(C)C)[C@@H](O)CC(=O)N[C@@H](C)C(=O)N[C@@H](CC(C)C)[C@@H](O)CC(=O)O)C(C)C)C(C)C [PEPSTATIN] |  | 92.9 | 
Nc1nc(N)c2c(n1)N(c1cccc(Cl)c1)c1cc(Cl)ccc1S2(=O)=O | < 5 | 0 | 
Nc1nc(N)c2c(n1)N(c1ccc(Cl)c(Cl)c1)c1cc(Cl)ccc1S2(=O)=O | < 5 | 76 | 
Nc1nc(N)c2c(n1)N(c1cccc(Cl)c1)c1ccc(Cl)cc1S2(=O)=O | < 5 | 0 | 
COc1cccc(N2c3cc(Cl)ccc3S(=O)(=O)c3c(N)nc(N)nc32)c1 | < 5 | 56.3 | 
Nc1nc(N)c2c(n1)N(c1ccc(Br)cc1)c1cc(Cl)ccc1S2(=O)=O | < 5 | 49 | 
Nc1nc(N)c2c(n1)N(c1ccc(Cl)c(Cl)c1)c1ccc(Cl)cc1S2(=O)=O | < 5 | 0 | 
Cc1ccc(C)c(N2c3cc(Cl)ccc3S(=O)(=O)c3c(N)n[nH]c32)c1 | < 5 | 69.4 | 
Nc1n[nH]c2c1S(=O)(=O)c1ccc(Cl)cc1N2c1ccc(Cl)c(Cl)c1 | < 5 | 67.6 | 

Continued, in another order:

inhibition [1] [%] | SMILES | inhibition at 10 µM (Plasmodium berghei [2]) [%] | also measured
< 5 | Nc1n[nH]c2c1S(=O)(=O)c1cc(Cl)ccc1N2c1ccc(Cl)c(Cl)c1 | 0 | 
< 5 | Cc1ccc(N2c3ccc(Cl)cc3S(=O)(=O)c3c(N)n[nH]c32)cc1 | 0 | 
< 5 | COc1cccc(N2c3cc(Cl)ccc3S(=O)(=O)c3c(N)n[nH]c32)c1 | 47.3 | 
< 5 | Cc1ccccc1N1c2ccc(Cl)cc2S(=O)(=O)c2c(N)n[nH]c21 | 0 | 
< 5 | Nc1n[nH]c2c1S(=O)(=O)c1cc(Cl)ccc1N2c1ccccc1 | 0 | 
< 5 | Nc1n[nH]c2c1S(=O)(=O)c1cc(Cl)ccc1N2c1ccc(Cl)cc1 | 0 | 
< 5 | COc1cccc(N2c3ccc(Cl)cc3S(=O)(=O)c3c(N)n[nH]c32)c1 | 0 | 
< 5 | Nc1n[nH]c2c1S(=O)(=O)c1ccc(Cl)cc1N2c1ccc(Cl)cc1 | 55.8 | 
< 5 | Nc1n[nH]c2c1S(=O)(=O)c1ccc(Cl)cc1N2c1ccc(Br)cc1 | 26.7 | 
< 5 | COc1ccc(N2c3ccc(Cl)cc3S(=O)(=O)c3c(N)nc(N)nc32)cc1 | 0 | 
< 5 | Cc1ccc(N2c3cc(Cl)ccc3S(=O)(=O)c3c(N)n[nH]c32)cc1 | 78.8 | 
< 5 | Nc1n[nH]c2c1S(=O)(=O)c1cc(Cl)ccc1N2c1ccc(Br)cc1 | 0 | 
< 5 | COc1ccc(N2c3ccc(Cl)cc3S(=O)(=O)c3c(N)n[nH]c32)cc1 | 0 | 
< 5 | COc1ccc(N2c3cc(Cl)ccc3S(=O)(=O)c3c(N)n[nH]c32)cc1 | 54.8 | 
< 5 | Nc1n[nH]c2c1S(=O)(=O)c1cc(Cl)ccc1N2c1cccc(Cl)c1 | 0 | 
